ChEMBL document CHEMBL6092204, “Synthesis of pyridyl pyrimidine hedgehog signaling pathway inhibitors and their antitumor activity in human pancreatic cancer” (Eur J Med Chem, 2024)

Columns and labels:
[1] = system: PANC-1; experiment: Induction of apoptosis in human PANC-1 cells assessed as necrotic cells at 8 uM incubated for 48 hrs by Annexin V-FITC/PI staining based flow cytometry (reference value: 2.24 %); type: functional
[2] = system: BXPC-3; experiment: Induction of cell cycle arrest in human BXPC-3 cells assessed as accumulation at S phase at 2.5 uM incubated for 48 hrs by PI/RNase staining based flow cytometry (reference value: 8.18 %); type: functional
[3] = Toxicity in BALB/c nude mouse xenografted with human BxPC-3 cells assessed as inflammatory infiltration in lung at 5 to 15 mg/kg, ip qd for 21 days by H and E staining based analysis; conditions: in vivo, 504 h
[4] = system: PANC-1; experiment: Inhibition of cell migration in human PANC-1 cells incubated for 48 hrs by crystal violet staining based transwell assay; type: functional; conditions: dose 2.5-10 µM
In short: (§1)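 Cells at 1.5×10^5 cells/mL in serum-free medium containing drug were added to the upper Transwell chamber (200 μL), with medium containing 10% FBS below. After 48 h, non-migrated cells were swabbed off. Inserts were fixed in 4% paraformaldehyde for 15-20 min and stained with 0.5% crystal violet. Cells were counted in four random fields at 100×; n = 3.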

[5] = system: PANC-1; experiment: Induction of apoptosis in human PANC-1 cells assessed as necrotic cells at 5 uM incubated for 48 hrs by Annexin V-FITC/PI staining based flow cytometry (reference value: 2.24 %); type: functional
[6] = system: BXPC-3; experiment: Induction of apoptosis in human BXPC-3 cells assessed as early apoptotic cells at 8 uM incubated for 48 hrs by Annexin V-FITC/PI staining based flow cytometry (reference value: 1.11 %); type: functional
[7] = system: PANC-1; experiment: Induction of apoptosis in human PANC-1 cells assessed as necrotic cells at 2.5 uM incubated for 48 hrs by Annexin V-FITC/PI staining based flow cytometry (reference value: 2.24 %); type: functional
[8] = system: PANC-1; experiment: Induction of cell cycle arrest in human PANC-1 cells assessed as accumulation at G1 phase at 10 uM incubated for 48 hrs by PI/RNase staining based flow cytometry (reference value: 82.0 %); type: functional
[9] = system: BXPC-3; experiment: Inhibition of cell migration in human BXPC-3 cells incubated for 48 hrs by crystal violet staining based transwell assay; type: functional; conditions: dose 2.5-10 µM; in short: as §1
[10] = system: PANC-1; experiment: Inhibition of Hh signaling pathway in human PANC-1 cells assessed as reduction in Gli1 mRNA level incubated for 48 hrs by qRT-PCR analysis; type: cell-based; conditions: dose 2.5-10 µM
In short: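 Total RNA was extracted by column kit after 48 h treatment and checked spectrophotometrically. Gli1 and Ptch1 transcripts were quantified by real-time RT-qPCR with GAPDH as internal control. Results are fold change relative to the untreated group; three separate experiments.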

[11] = system: PANC-1; experiment: Induction of apoptosis in human PANC-1 cells assessed as late apoptotic cells at 2.5 uM incubated for 48 hrs by Annexin V-FITC/PI staining based flow cytometry (reference value: 2.74 %); type: functional
[12] = Toxicity in BALB/c nude mouse xenografted with human BxPC-3 cells assessed as tissue fibrosis in lung at 5 to 15 mg/kg, ip qd for 21 days by H and E staining based analysis; conditions: in vivo, 504 h

In the case of `CN(C)Cc1ccc(NC(=O)c2ccc(Nc3nccc(-c4cccnc4)n3)cc2)cc1`, the Activity [1] is reported as 2.16%, the Activity [2] is reported as 11.1% and the Activity [3] is reported as “Non-toxic”. For the same compound, the inhibition [4] was “Dose-dependent-effect”, the Activity [5] was 2.39% and the Activity [6] was 2.65%. For the same compound, the Activity [7] was 2.19%, the Activity [8] was 72.7% and the inhibition [9] was “Dose-dependent-effect”. The inhibition [10] was “Dose-dependent-effect”, the Activity [11] was 5.12% and the Activity [12] was “Non-toxic”.
